# Measurements taken from ChEMBL document CHEMBL4765230, “Discovery of Orally Efficacious Phosphoinositide 3-Kinase δ Inhibitors with Improved Metabolic Stability” (J Med Chem, 2016).
# Experiments:
# [1] = Oral bioavailability in Sprague-Dawley rat at 5 mg/kg measured over 24 hrs by LC/MS/MS analysis; assay type: ADME, organism-based; conditions: in vivo
# Method in brief: (§1)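 Intravenous 1 mg/kg and oral 5 mg/kg doses. Vehicle: 5% ethanol/55% PEG 400/40% water for rats and dogs; 5% ethanol/22% PEG 400/73% water for cynomolgus; 5% ethanol/25% PEG 400/70% water for rhesus. Half-life and MRT from iv; mean ± SD, n = 3 per route.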
# Rattus norvegicus [2] = experiment: Antiarthritic activity in Lewis rat model of Freund's incomplete adjuvant-induced arthritis assessed as inhibition of pannus formation at 0.3 to 3 mg/kg, po bid administered for 7 days at 12 hrs interval starting from day 10 to day 16 post-immunization by microscopic analysis relative to control; assay type: functional; design: scale not given: the % may be the effect or the level left; conditions: dose 0.3-3 mg/kg, time 7 day
# Method in brief: (§2)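 Female Lewis rats with established collagen-induced arthritis dosed orally twice daily for 7 days at 0.3, 1 and 3 mg/kg, starting day 10 after second collagen immunization. Joint histopathology scored for pannus formation, cartilage damage, bone resorption and periosteal bone formation; ED50 derived. n = 8/treatment group, n = 4 normal controls.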
# [3] = Terminal half life in Sprague-Dawley rat at 1 mg/kg, iv measured over 24 hrs by LC/MS/MS analysis; assay type: ADME, organism-based; conditions: in vivo, read-out: beta t1/2 (converted)
# Method in brief: (§3)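 Single intravenous dose of 1 mg/kg. Vehicles: rats and dogs 5% ethanol/55% PEG 400/40% water; cynomolgus monkeys 5% ethanol/22% PEG 400/73% water; rhesus monkeys 5% ethanol/25% PEG 400/70% water. Plasma concentration–time data gave Vss and iv half-life. Reported as mean ± SD, n = 3.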
# [4] = biological target: Phosphatidylinositol 4,5-bisphosphate 3-kinase catalytic subunit gamma isoform (Homo sapiens, UniProt P48736); experiment: Inhibition of PI3K p110gamma in human basophil assessed as reduction in fMLP-induced basophil activation by flow cytometry analysis; assay type: tissue-based
# Method in brief: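 Basophil activation via fMLP (p110γ) in 25% serum or in isolated WBCs in low serum, with increasing compound concentrations. Anti-CD63-FITC/anti-CCR3-PE staining; ≥150 (25% serum) or ≥75 (low serum) CCR3-high basophils gated; % CD63-positive normalized to 0.3% DMSO vehicle; concentration corrected for reagent dilution.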
# [5] = Volume of distribution at steady state in cynomolgus monkey at 1 mg/kg, iv measured over 24 hrs by LC/MS/MS analysis; assay type: ADME, organism-based, Macaca fascicularis; conditions: in vivo, read-out: Vdss; method in brief: as §3
# Rattus norvegicus [6] = experiment: Antiarthritic activity in Lewis rat model of Freund's incomplete adjuvant-induced arthritis assessed as inhibition of cartilage damage at 0.3 to 3 mg/kg, po bid administered for 7 days at 12 hrs interval starting from day 10 to day 16 post-immunization by microscopic analysis relative to control; assay type: functional; design: scale not given: the % may be the effect or the level left; conditions: dose 0.3-3 mg/kg, time 7 day; method in brief: as §2
# [7] = AUC infinity in Lewis rat at 1 to 5 mg/kg, po administered as single dose; assay type: ADME, organism-based; conditions: in vivo, dose 1-5 mg/kg
# Method in brief: (§4)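 Female Lewis rats given a single oral dose of 1 or 5 mg/kg; plasma concentration–time profiles determined; mean ± SD, n = 3.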
# [8] = Clearance in rat at 1 mg/kg, iv; assay type: ADME, organism-based; conditions: in vivo
# [9] = Volume of distribution at steady state in rhesus monkey at 1 mg/kg, iv measured over 24 hrs by LC/MS/MS analysis; assay type: ADME, organism-based, Macaca mulatta; conditions: in vivo, read-out: Vdss; method in brief: as §3
# [10] = biological target: PI3-kinase p110-alpha/p85-alpha (Homo sapiens, UniProt P42336); experiment: Inhibition of human full length PI3K p110alpha/p85alpha using […] as substrate measured after 30 mins by TR-FRET assay; assay type: protein-complex assay
# PI3K p110 beta/p85 alpha = PI3K p110 beta/p85 alpha (Homo sapiens, UniProt P42338); experiment: Inhibition of recombinant human full-length N-terminal His-tagged PI3K p110beta/p85alpha using […] as substrate measured after 30 mins by TR-FRET assay; assay type: protein-complex assay
# [11] = MRT in cynomolgus monkey at 1 mg/kg, iv measured over 24 hrs by LC/MS/MS analysis; assay type: ADME, organism-based, Macaca fascicularis; conditions: in vivo; method in brief: as §1
# [12] = Volume of distribution at steady state in dog at 1 mg/kg, iv; assay type: ADME, organism-based, Canis lupus familiaris; conditions: in vivo, read-out: Vdss
# Method in brief: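 Rats and dog received 1 mg/kg intravenously, formulated in 12% w/v Captisol in water. Volume of distribution was taken at steady state from the iv plasma profile. Three animals per dosing route.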
# Rattus norvegicus [13] = experiment: Antiarthritic activity in Lewis rat model of Freund's incomplete adjuvant-induced arthritis assessed as reduction in ankle swelling at 1 mg/kg, po bid administered for 7 days at 12 hrs interval starting from day 10 to day 16 post-immunization by caliper method relative to control; assay type: functional; design: scale not given: the % may be the effect or the level left; conditions: time 7 day
# Method in brief: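 Established collagen-induced arthritis in female Lewis rats; oral dosing twice daily for 7 days from day 10 after second immunization. Right and left ankle diameters measured by caliper daily, days 9–18; ankle diameter AUC over days 11–18 compared with arthritic vehicle group (ANOVA, p < 0.05). n = 8/treatment group.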
# [14] = Inhibition of CYP450 (unknown origin) at 25 uM; assay type: ADME; conditions: human
# [15] = Terminal half life in Beagle dog at 1 mg/kg, iv measured over 24 hrs by LC/MS/MS analysis; assay type: ADME, organism-based, Canis lupus familiaris; conditions: in vivo, read-out: beta t1/2 (converted); method in brief: as §3
# [16] = Terminal half life in rhesus monkey at 1 mg/kg, iv measured over 24 hrs by LC/MS/MS analysis; assay type: ADME, organism-based, Macaca mulatta; conditions: in vivo, read-out: beta t1/2 (converted); method in brief: as §3
# [17] = Terminal half life in cynomolgus monkey at 1 mg/kg, iv measured over 24 hrs by LC/MS/MS analysis; assay type: ADME, organism-based, Macaca fascicularis; conditions: in vivo, read-out: beta t1/2 (converted); method in brief: as §3
# [18] = Cmax in Lewis rat at 5 mg/kg, po administered as single dose measured at 2 hrs; assay type: ADME, organism-based; design: route oral, dose 5 mg/kg, time 2 hrs; conditions: in vivo; method in brief: as §4
# [19] = Selectivity index, ratio of IC50 for inhibition of human full length PI3K p110alpha/p85alpha to IC50 for inhibition of human full length PI3K p110delta/p85alpha
# [20] = Volume of distribution at steady state in Sprague-Dawley rat at 1 mg/kg, iv measured over 24 hrs by LC/MS/MS analysis; assay type: ADME, organism-based; conditions: in vivo, read-out: Vdss; method in brief: as §3
# [21] = Selectivity index, ratio of IC50 for inhibition of recombinant human full-length N-terminal His-tagged PI3K p110beta/p85alpha to IC50 for inhibition of human full length PI3K p110delta/p85alpha
# [22] = Plasma concentration in Lewis rat at 1 to 5 mg/kg, po measured at 12 hrs; assay type: ADME, organism-based; conditions: dose 1-5 mg/kg; method in brief: as §4
# [23] = Selectivity index, ratio of IC50 for inhibition of human full length PI3K p110gamma to IC50 for inhibition of human full length PI3K p110delta/p85alpha
# [24] = Chemical stability of the compound at pH 2 phosphate buffer assessed as time required for 90% hydrolytic degradation at 100 ug/ml and 40 degreeC by UPLC-UV analysis; assay type: physicochemical; conditions: in the assay text read “10% hydrolytic degradation” for “90% hydrolytic degradation”, dose 100 µg/ml
# Method in brief: (§5)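 Compound diluted from acetonitrile or DMSO stock to 100 μg/mL final in 50 mM phosphate buffer, pH 2 (or pH 7), ionic strength 0.15 M NaCl, 40 °C in autosampler. Timed injections analysed by reverse-phase UPLC-UV (220 nm); pseudo-first-order kobs from ln c vs time; t50 and t90 calculated.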
# [25] = Chemical stability of the compound at pH 2 phosphate buffer assessed as time required for 50% hydrolytic degradation at 100 ug/ml and 40 degreeC by UPLC-UV analysis; assay type: physicochemical; conditions: dose 100 µg/ml, read-out: Time (converted); method in brief: as §5
# Chain of Phosphatidylinositol 4,5-bisphosphate 3-kinase catalytic subunit gamma isoform (P48736 whole entry, canonical isoform): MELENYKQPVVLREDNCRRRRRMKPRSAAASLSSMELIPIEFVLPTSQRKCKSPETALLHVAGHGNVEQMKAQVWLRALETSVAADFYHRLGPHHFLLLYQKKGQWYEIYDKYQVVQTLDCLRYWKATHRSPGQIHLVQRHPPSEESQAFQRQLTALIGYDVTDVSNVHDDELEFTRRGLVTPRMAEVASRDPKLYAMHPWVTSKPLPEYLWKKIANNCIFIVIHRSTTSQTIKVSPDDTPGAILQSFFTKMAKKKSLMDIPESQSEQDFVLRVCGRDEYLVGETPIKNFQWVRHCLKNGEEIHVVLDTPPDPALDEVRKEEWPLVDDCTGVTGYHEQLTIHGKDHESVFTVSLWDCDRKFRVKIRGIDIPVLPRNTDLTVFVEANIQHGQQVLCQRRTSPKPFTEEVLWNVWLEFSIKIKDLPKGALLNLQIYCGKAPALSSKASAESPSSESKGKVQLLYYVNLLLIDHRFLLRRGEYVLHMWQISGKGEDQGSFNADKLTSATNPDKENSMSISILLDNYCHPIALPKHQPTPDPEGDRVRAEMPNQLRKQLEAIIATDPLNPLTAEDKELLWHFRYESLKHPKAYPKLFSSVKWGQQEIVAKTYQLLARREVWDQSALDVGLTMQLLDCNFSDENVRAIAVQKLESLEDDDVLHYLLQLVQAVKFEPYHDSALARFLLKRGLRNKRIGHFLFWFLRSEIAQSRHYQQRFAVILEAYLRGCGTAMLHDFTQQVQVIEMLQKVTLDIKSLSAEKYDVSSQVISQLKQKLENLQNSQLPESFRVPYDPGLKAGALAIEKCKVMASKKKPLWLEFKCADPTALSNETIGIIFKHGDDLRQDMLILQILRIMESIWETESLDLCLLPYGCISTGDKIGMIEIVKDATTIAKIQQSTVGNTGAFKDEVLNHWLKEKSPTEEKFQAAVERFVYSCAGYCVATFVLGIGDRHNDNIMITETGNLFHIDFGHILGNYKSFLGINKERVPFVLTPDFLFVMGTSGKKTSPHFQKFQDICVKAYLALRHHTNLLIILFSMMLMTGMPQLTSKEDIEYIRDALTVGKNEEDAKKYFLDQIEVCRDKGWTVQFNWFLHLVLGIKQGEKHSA
# Chain of PI3K p110 beta/p85 alpha (P27986 whole entry): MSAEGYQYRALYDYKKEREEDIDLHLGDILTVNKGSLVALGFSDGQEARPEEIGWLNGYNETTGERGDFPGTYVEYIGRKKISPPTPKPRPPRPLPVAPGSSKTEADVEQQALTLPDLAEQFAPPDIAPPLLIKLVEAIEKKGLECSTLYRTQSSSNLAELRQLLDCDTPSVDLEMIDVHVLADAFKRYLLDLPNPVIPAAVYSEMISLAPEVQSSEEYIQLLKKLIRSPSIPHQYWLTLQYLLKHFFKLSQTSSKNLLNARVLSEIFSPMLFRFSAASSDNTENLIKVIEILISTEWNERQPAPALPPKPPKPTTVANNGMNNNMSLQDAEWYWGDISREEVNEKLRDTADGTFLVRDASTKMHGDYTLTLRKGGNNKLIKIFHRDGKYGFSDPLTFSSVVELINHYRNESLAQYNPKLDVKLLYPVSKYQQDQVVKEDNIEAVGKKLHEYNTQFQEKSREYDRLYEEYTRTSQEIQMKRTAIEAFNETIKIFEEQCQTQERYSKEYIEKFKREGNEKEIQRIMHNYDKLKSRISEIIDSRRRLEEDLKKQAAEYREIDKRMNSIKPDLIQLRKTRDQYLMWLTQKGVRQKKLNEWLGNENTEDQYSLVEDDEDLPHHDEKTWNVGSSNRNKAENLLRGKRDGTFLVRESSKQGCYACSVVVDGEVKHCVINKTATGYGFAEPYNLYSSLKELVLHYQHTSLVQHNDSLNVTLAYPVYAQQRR
# Chain of PI3K p110 beta/p85 alpha (P42338 whole entry): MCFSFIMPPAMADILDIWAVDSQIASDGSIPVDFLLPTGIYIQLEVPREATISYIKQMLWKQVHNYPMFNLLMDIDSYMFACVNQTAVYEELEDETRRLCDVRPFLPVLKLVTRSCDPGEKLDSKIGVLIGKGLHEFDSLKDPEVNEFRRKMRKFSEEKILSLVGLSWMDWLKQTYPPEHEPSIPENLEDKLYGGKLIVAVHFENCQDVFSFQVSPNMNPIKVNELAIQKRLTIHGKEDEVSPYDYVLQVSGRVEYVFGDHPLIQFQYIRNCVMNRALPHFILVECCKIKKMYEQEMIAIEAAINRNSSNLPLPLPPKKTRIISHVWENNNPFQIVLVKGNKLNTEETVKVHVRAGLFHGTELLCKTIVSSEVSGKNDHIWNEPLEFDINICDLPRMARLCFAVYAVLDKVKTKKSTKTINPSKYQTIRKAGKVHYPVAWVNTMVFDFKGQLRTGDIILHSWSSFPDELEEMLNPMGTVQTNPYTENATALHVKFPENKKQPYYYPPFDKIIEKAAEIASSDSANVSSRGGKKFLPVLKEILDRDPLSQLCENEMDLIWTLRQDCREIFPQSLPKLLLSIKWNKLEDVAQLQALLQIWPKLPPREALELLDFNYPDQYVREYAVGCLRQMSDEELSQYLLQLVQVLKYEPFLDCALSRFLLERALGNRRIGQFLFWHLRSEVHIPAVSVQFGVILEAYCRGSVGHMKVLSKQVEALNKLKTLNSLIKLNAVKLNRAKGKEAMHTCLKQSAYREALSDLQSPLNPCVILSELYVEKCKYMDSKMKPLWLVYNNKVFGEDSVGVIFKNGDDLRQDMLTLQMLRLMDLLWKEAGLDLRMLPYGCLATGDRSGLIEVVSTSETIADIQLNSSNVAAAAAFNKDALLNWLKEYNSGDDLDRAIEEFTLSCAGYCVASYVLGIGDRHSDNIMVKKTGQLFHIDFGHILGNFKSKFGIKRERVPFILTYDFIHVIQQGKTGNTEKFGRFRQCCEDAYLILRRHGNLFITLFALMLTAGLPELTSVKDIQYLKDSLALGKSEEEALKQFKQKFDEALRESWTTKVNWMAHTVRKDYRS
# Chain of PI3-kinase p110-alpha/p85-alpha (P27986 whole entry): as the sequence (P27986 whole entry) above
# Chain of PI3-kinase p110-alpha/p85-alpha (P42336 whole entry): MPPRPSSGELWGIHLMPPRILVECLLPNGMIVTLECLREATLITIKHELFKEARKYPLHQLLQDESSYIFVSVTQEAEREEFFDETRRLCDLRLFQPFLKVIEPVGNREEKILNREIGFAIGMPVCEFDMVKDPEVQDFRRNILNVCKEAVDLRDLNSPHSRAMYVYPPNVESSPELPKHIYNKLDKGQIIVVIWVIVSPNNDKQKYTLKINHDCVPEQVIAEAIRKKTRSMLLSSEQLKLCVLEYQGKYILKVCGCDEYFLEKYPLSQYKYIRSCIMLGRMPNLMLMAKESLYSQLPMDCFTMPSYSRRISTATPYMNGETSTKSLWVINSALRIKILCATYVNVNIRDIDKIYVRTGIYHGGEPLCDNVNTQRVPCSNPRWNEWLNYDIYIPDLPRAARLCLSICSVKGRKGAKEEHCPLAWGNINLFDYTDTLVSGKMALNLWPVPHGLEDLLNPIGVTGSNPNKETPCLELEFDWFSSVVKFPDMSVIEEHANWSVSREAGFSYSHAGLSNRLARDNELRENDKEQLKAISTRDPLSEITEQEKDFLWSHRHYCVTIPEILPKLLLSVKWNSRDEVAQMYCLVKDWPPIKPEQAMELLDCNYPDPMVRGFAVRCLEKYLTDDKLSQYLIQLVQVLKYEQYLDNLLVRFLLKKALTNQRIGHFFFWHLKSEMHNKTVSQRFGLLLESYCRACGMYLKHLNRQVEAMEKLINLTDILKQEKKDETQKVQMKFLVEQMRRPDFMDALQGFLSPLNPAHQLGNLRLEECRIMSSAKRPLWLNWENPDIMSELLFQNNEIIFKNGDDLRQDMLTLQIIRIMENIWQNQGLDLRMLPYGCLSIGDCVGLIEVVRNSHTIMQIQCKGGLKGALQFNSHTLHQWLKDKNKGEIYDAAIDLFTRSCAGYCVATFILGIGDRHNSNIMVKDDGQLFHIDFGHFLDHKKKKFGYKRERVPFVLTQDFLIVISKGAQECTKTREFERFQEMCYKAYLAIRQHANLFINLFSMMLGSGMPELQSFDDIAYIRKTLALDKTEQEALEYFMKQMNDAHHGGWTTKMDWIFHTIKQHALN
smiles,measurement,setting,value
N#Cc1c(N)nc(N)nc1N[C@H](c1nc2c(F)ccc(Cl)c2c(=O)n1-c1cccnc1)C1CC1 [GS-9901],bioavailability,[1],57%
same,Activity,Rattus norvegicus [2],58%
same,half-life,[3],2.04 h
same,EC50,[4],404 nM
same,Vd,[5],1.21 L/kg
same,Activity,Rattus norvegicus [6],50%
same,AUC(0-inf),[7],16 µM·h
same,clearance,[8],7.17 mL/min/kg
same,Vd,[9],1.34 L/kg
same,IC50,[10],750 nM
same,IC50,PI3K p110 beta/p85 alpha,100 nM
same,MRT,[11],3.05 h
same,Vd,[12],1.03 L/kg
same,Activity,Rattus norvegicus [13],67%
same,inhibition (INH),[14],Not Active
same,half-life,[15],2.01 h
same,half-life,[16],2.45 h
same,half-life,[17],2.89 h
same,Cmax,[18],1780 nM
same,Ratio IC50,[19],750
same,Vd,[20],0.83 L/kg
same,Ratio IC50,[21],100
same,concentration at 12 h,[22],> 32 nM
same,Ratio IC50,[23],190
same,Time,[24],3.1 h
same,half-life at 100 ug/ml,[25],20 h
